Data taken from ChEMBL document CHEMBL1649231, “In vitro activities of panduratin A against clinical Staphylococcus strains” (2009).
≈ marks a conversion by molar mass, not a printed value.

Columns and labels:
Type in all cases: functional
Staphylococcus aureus [1] = experiment: Antimicrobial activity against methicillin-susceptible Staphylococcus aureus assessed as susceptible isolates after 24 hrs by broth microdilution method
[2] = tested on: Staphylococcus epidermidis; experiment: Antimicrobial activity against methicillin-resistant coagulase-negative Staphylococcus epidermidis after 24 hrs by broth microdilution method
Summary of the method: (§1)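 Clinical isolates came from blood, body fluids, genital secretions, pus or sputum, identified conventionally or by Vitek. MICs were run by CLSI M7-A6 broth microdilution in Mueller-Hinton broth with 5 × 10^5 CFU/ml inoculum. Agents were twofold serially diluted, starting from 10% DMSO. Drug-free and uninoculated controls were included. Plates were incubated aerobically at 37°C for 24 h; MIC is the lowest concentration giving no visible growth.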

Staphylococcus aureus [3] = experiment: Antimicrobial activity against methicillin-resistant Staphylococcus aureus assessed as resistant isolates after 24 hrs by broth microdilution method
Mammaliicoccus sciuri [4] = experiment: Antimicrobial activity against methicillin-resistant coagulase-negative Staphylococcus sciuri assessed as resistant isolates after 24 hrs by broth microdilution method
Staphylococcus hominis [5] = experiment: Antimicrobial activity against methicillin-resistant coagulase-negative Staphylococcus hominis assessed as resistant isolates after 24 hrs by broth microdilution method
[6] = tested on: Staphylococcus haemolyticus; experiment: Antimicrobial activity against methicillin-susceptible coagulase-negative Staphylococcus haemolyticus assessed as resistant isolates after 24 hrs by broth microdilution method
Staphylococcus simulans [7] = experiment: Antimicrobial activity against methicillin-susceptible coagulase-negative Staphylococcus simulans assessed as susceptible isolates after 24 hrs by broth microdilution method
Summary of the method: (§2)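 Clinical isolates from blood, body fluids, pus, sputum or genital secretions, identified conventionally or by Vitek, were tested alongside ATCC 29213 and ATCC 12228 controls. CLSI M7-A6 broth microdilution in Mueller-Hinton broth used twofold dilutions from a 10% DMSO solution and 5 × 10^5 CFU/ml inoculum. Drug-free and uninoculated wells served as controls; incubation was aerobic at 37°C for 24 h. MIC was the lowest concentration with no visible growth.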

[8] = tested on: Staphylococcus haemolyticus; experiment: Antimicrobial activity against methicillin-resistant coagulase-negative Staphylococcus haemolyticus assessed as resistant isolates after 24 hrs by broth microdilution method
[9] = tested on: Staphylococcus epidermidis; experiment: Antimicrobial activity against methicillin-susceptible coagulase-negative Staphylococcus epidermidis after 24 hrs by broth microdilution method; summary of the method: as §1
Staphylococcus aureus [10] = experiment: Bactericidal activity against methicillin-resistant Staphylococcus aureus after 24 hrs by plate counting method
[11] = tested on: Staphylococcus epidermidis; experiment: Bactericidal activity against methicillin-susceptible coagulase-negative Staphylococcus epidermidis after 24 hrs by plate counting method
Summary of the method: (§3)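 Clinical staphylococcal isolates from patient body fluids, blood, genital secretions, pus or sputum; species by conventional methods or Vitek. Twofold dilutions in Mueller-Hinton broth, inoculum 5 × 10^5 CFU/ml, 37°C aerobic 24 h (CLSI M7-A6 microdilution). About 100 μl from each well without visible growth spread on MHA; 37°C 24 h. MBC = lowest concentration giving no growth on agar.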

[12] = tested on: Staphylococcus haemolyticus; experiment: Antimicrobial activity against methicillin-resistant coagulase-negative Staphylococcus haemolyticus after 24 hrs by broth microdilution method; summary of the method: as §1
Staphylococcus simulans [13] = experiment: Bactericidal activity against methicillin-resistant coagulase-negative Staphylococcus simulans after 24 hrs by plate counting method; summary of the method: as §3
Staphylococcus simulans [14] = experiment: Antimicrobial activity against methicillin-resistant coagulase-negative Staphylococcus simulans assessed as resistant isolates after 24 hrs by broth microdilution method
[15] = tested on: Staphylococcus haemolyticus; experiment: Bactericidal activity against methicillin-resistant coagulase-negative Staphylococcus haemolyticus after 24 hrs by plate counting method
Staphylococcus aureus [16] = experiment: Antimicrobial activity against methicillin-susceptible Staphylococcus aureus after 24 hrs by broth microdilution method; summary of the method: as §1
Staphylococcus hominis [17] = experiment: Antimicrobial activity against methicillin-resistant coagulase-negative Staphylococcus hominis after 24 hrs by broth microdilution method; summary of the method: as §1
[18] = tested on: Staphylococcus epidermidis; experiment: Antimicrobial activity against methicillin-susceptible coagulase-negative Staphylococcus epidermidis assessed as susceptible isolates after 24 hrs by broth microdilution method
Mammaliicoccus sciuri [19] = experiment: Bactericidal activity against methicillin-susceptible coagulase-negative Staphylococcus sciuri after 24 hrs by plate counting method; summary of the method: as §3
Mammaliicoccus sciuri [20] = experiment: Antimicrobial activity against methicillin-susceptible coagulase-negative Staphylococcus sciuri assessed as susceptible isolates after 24 hrs by broth microdilution method; summary of the method: as §2
[21] = tested on: Staphylococcus epidermidis; experiment: Antimicrobial activity against methicillin-resistant coagulase-negative Staphylococcus epidermidis assessed as resistant isolates after 24 hrs by broth microdilution method
[22] = tested on: Staphylococcus haemolyticus; experiment: Antimicrobial activity against methicillin-susceptible coagulase-negative Staphylococcus haemolyticus after 24 hrs by broth microdilution method; summary of the method: as §1
[23] = tested on: Staphylococcus haemolyticus; experiment: Bactericidal activity against methicillin-susceptible coagulase-negative Staphylococcus haemolyticus after 24 hrs by plate counting method; summary of the method: as §3
[24] = tested on: Staphylococcus epidermidis; experiment: Bactericidal activity against methicillin-resistant coagulase-negative Staphylococcus epidermidis after 24 hrs by plate counting method
Mammaliicoccus sciuri [25] = experiment: Antimicrobial activity against methicillin-susceptible coagulase-negative Staphylococcus sciuri assessed as resistant isolates after 24 hrs by broth microdilution method
Staphylococcus simulans [26] = experiment: Bactericidal activity against methicillin-susceptible coagulase-negative Staphylococcus simulans after 24 hrs by plate counting method; summary of the method: as §3
Staphylococcus simulans [27] = experiment: Antimicrobial activity against methicillin-resistant coagulase-negative Staphylococcus simulans after 24 hrs by broth microdilution method; summary of the method: as §1
Staphylococcus aureus [28] = experiment: Bactericidal activity against methicillin-susceptible Staphylococcus aureus after 24 hrs by plate counting method; summary of the method: as §3
Mammaliicoccus sciuri [29] = experiment: Antimicrobial activity against methicillin-resistant coagulase-negative Staphylococcus sciuri after 24 hrs by broth microdilution method; summary of the method: as §1
Staphylococcus hominis [30] = experiment: Antimicrobial activity against methicillin-susceptible coagulase-negative Staphylococcus hominis after 24 hrs by broth microdilution method; summary of the method: as §1
Staphylococcus hominis [31] = experiment: Bactericidal activity against methicillin-susceptible coagulase-negative Staphylococcus hominis after 24 hrs by plate counting method; summary of the method: as §3
[32] = tested on: Staphylococcus epidermidis; experiment: Antimicrobial activity against methicillin-susceptible coagulase-negative Staphylococcus epidermidis assessed as resistant isolates after 24 hrs by broth microdilution method
Staphylococcus simulans [33] = experiment: Antimicrobial activity against methicillin-susceptible coagulase-negative Staphylococcus simulans after 24 hrs by broth microdilution method; summary of the method: as §1
Staphylococcus aureus [34] = experiment: Antimicrobial activity against methicillin-resistant Staphylococcus aureus after 24 hrs by broth microdilution method; summary of the method: as §1
Mammaliicoccus sciuri [35] = experiment: Bactericidal activity against methicillin-resistant coagulase-negative Staphylococcus sciuri after 24 hrs by plate counting method; summary of the method: as §3
Staphylococcus hominis [36] = experiment: Antimicrobial activity against methicillin-susceptible coagulase-negative Staphylococcus hominis assessed as susceptible isolates after 24 hrs by broth microdilution method
Staphylococcus hominis [37] = experiment: Antimicrobial activity against methicillin-susceptible coagulase-negative Staphylococcus hominis assessed as resistant isolates after 24 hrs by broth microdilution method
Staphylococcus hominis [38] = experiment: Bactericidal activity against methicillin-resistant coagulase-negative Staphylococcus hominis after 24 hrs by plate counting method
[39] = tested on: Staphylococcus haemolyticus; experiment: Antimicrobial activity against methicillin-susceptible coagulase-negative Staphylococcus haemolyticus assessed as susceptible isolates after 24 hrs by broth microdilution method
Mammaliicoccus sciuri [40] = experiment: Antimicrobial activity against methicillin-susceptible coagulase-negative Staphylococcus sciuri after 24 hrs by broth microdilution method; summary of the method: as §1
Staphylococcus simulans [41] = experiment: Antimicrobial activity against methicillin-susceptible coagulase-negative Staphylococcus simulans assessed as resistant isolates after 24 hrs by broth microdilution method
Staphylococcus aureus [42] = experiment: Antimicrobial activity against methicillin-susceptible Staphylococcus aureus assessed as resistant isolates after 24 hrs by broth microdilution method
[43] = Staphylococcus epidermidis, 24 h
[44] = Staphylococcus haemolyticus, 24 h

Compound CC1(C)S[C@@H]2[C@H](NC(=O)[C@H](N)c3ccccc3)C(=O)N2[C@H]1C(=O)O [AMPICILLIN] has an Activity (Staphylococcus aureus [1]) of 0%, an MIC50 [2] of 16 µg/mL (≈ 45.8 µM) and an MIC90 [2] of 64 µg/mL (≈ 183 µM). The Activity (Staphylococcus aureus [3]) was 100%, the Activity (Mammaliicoccus sciuri [4]) was 100% and the Activity (Staphylococcus hominis [5]) was 100%. The Activity [6] was 100%, the Activity (Staphylococcus simulans [7]) was 0% and the Activity [8] was 100%. It also gave an MIC50 [9] of 2 µg/mL (≈ 5.72 µM), an MIC90 [9] of 16 µg/mL (≈ 45.8 µM) and an MBC90 (Staphylococcus aureus [10]) of 256 µg/mL (≈ 733 µM). For the same compound, the MBC (Staphylococcus aureus [10]; Staphylococcus aureus, 24 h) was 32 µg/mL (≈ 91.6 µM), the MBC50 [11] was 4 µg/mL (≈ 11.4 µM) and the MBC90 [11] was 128 µg/mL (≈ 366 µM). It also gave an MBC [11, 43] of 1 µg/mL (≈ 2.86 µM), an MIC50 [12] of 16 µg/mL (≈ 45.8 µM) and an MIC90 [12] of 64 µg/mL (≈ 183 µM). For the same compound, the MBC50 (Staphylococcus simulans [13]) was 32 µg/mL (≈ 91.6 µM), the MBC90 (Staphylococcus simulans [13]) was 256 µg/mL (≈ 733 µM) and the MBC (Staphylococcus simulans [13]; Staphylococcus simulans, 24 h) was greater than 2 µg/mL. For the same compound, the Activity (Staphylococcus simulans [14]) was 100%, the MBC50 [15] was 32 µg/mL (≈ 91.6 µM) and the MBC90 [15] was 256 µg/mL (≈ 733 µM). For the same compound, the MBC [15, 44] was greater than 2 µg/mL, the MIC50 (Staphylococcus aureus [16]) was 32 µg/mL (≈ 91.6 µM) and the MIC90 (Staphylococcus aureus [16]) was 32 µg/mL (≈ 91.6 µM). It also gave an MIC50 (Staphylococcus hominis [17]) of 16 µg/mL (≈ 45.8 µM), an MIC90 (Staphylococcus hominis [17]) of 64 µg/mL (≈ 183 µM) and an Activity [18] of 0%. It also gave an MBC50 (Mammaliicoccus sciuri [19]) of 4 µg/mL (≈ 11.4 µM), an MBC90 (Mammaliicoccus sciuri [19]) of 128 µg/mL (≈ 366 µM) and an MBC (Mammaliicoccus sciuri [19]; Mammaliicoccus sciuri, 24 h) of 1 µg/mL (≈ 2.86 µM). For the same compound, the Activity (Mammaliicoccus sciuri [20]) was 0%, the Activity [21] was 100% and the MIC50 [22] was 2 µg/mL (≈ 5.72 µM). The MIC90 [22] was 16 µg/mL (≈ 45.8 µM), the MBC50 [23] was 4 µg/mL (≈ 11.4 µM) and the MBC90 [23] was 128 µg/mL (≈ 366 µM). For the same compound, the MBC [23, 44] was 1 µg/mL (≈ 2.86 µM), the MBC50 [24] was 32 µg/mL (≈ 91.6 µM) and the MBC90 [24] was 256 µg/mL (≈ 733 µM). For the same compound, the MBC [24, 43] was greater than 2 µg/mL, the Activity (Mammaliicoccus sciuri [25]) was 100% and the MBC50 (Staphylococcus simulans [26]) was 4 µg/mL (≈ 11.4 µM). It also gave an MBC90 (Staphylococcus simulans [26]) of 128 µg/mL (≈ 366 µM), an MIC50 (Staphylococcus simulans [27]) of 16 µg/mL (≈ 45.8 µM) and an MIC90 (Staphylococcus simulans [27]) of 64 µg/mL (≈ 183 µM). For the same compound, the MBC50 (Staphylococcus aureus [28]) was 64 µg/mL (≈ 183 µM), the MBC90 (Staphylococcus aureus [28]) was 128 µg/mL (≈ 366 µM) and the MBC (Staphylococcus aureus [28]; Staphylococcus aureus, 24 h) was 1 µg/mL (≈ 2.86 µM). The MIC50 (Mammaliicoccus sciuri [29]) was 16 µg/mL (≈ 45.8 µM), the MIC90 (Mammaliicoccus sciuri [29]) was 64 µg/mL (≈ 183 µM) and the MIC50 (Staphylococcus hominis [30]) was 2 µg/mL (≈ 5.72 µM). It also gave an MIC90 (Staphylococcus hominis [30]) of 16 µg/mL (≈ 45.8 µM), an MBC50 (Staphylococcus hominis [31]) of 4 µg/mL (≈ 11.4 µM) and an MBC90 (Staphylococcus hominis [31]) of 128 µg/mL (≈ 366 µM). For the same compound, the MBC (Staphylococcus hominis [31]; Staphylococcus hominis, 24 h) was 1 µg/mL (≈ 2.86 µM), the Activity [32] was 100% and the MIC50 (Staphylococcus simulans [33]) was 2 µg/mL (≈ 5.72 µM). For the same compound, the MIC90 (Staphylococcus simulans [33]) was 16 µg/mL (≈ 45.8 µM), the MIC50 (Staphylococcus aureus [34]) was 16 µg/mL (≈ 45.8 µM) and the MIC90 (Staphylococcus aureus [34]) was 64 µg/mL (≈ 183 µM). It also gave an MBC50 (Mammaliicoccus sciuri [35]) of 32 µg/mL (≈ 91.6 µM), an MBC90 (Mammaliicoccus sciuri [35]) of 256 µg/mL (≈ 733 µM) and an MBC (Mammaliicoccus sciuri [35]; Mammaliicoccus sciuri, 24 h) greater than 2 µg/mL. It also gave an Activity (Staphylococcus hominis [36]) of 0%, an Activity (Staphylococcus hominis [37]) of 100% and an MBC50 (Staphylococcus hominis [38]) of 32 µg/mL (≈ 91.6 µM). It also gave an MBC90 (Staphylococcus hominis [38]) of 256 µg/mL (≈ 733 µM), an MBC (Staphylococcus hominis [38]; Staphylococcus hominis, 24 h) greater than 2 µg/mL and an Activity [39] of 0%. The MIC50 (Mammaliicoccus sciuri [40]) was 2 µg/mL (≈ 5.72 µM), the MIC90 (Mammaliicoccus sciuri [40]) was 16 µg/mL (≈ 45.8 µM) and the Activity (Staphylococcus simulans [41]) was 100%. It also gave an Activity (Staphylococcus aureus [42]) of 100%.
